According to ChEMBL document CHEMBL1255430, “Kinetic parameters of efflux of penicillins by the multidrug efflux transporter AcrAB-TolC of Escherichia coli” (Antimicrob Agents Chemother, 2010):
≈ marks a conversion by molar mass, not a printed value.

B1: Beta-lactamase OXA-7 (Escherichia coli), P35695 (protein)
chain: MKTFAAYVITACLSSTALASSITENTFWNKEFSAEAVNGVFVLCKSSSKLACATNNLARASKEYLPASTFKIPNAIIGLETGVIKNEHQIFKWDGKPRAMKQWERDLSLRGAIQVSAVPVFQQIAREVGEVRMQKYLKKFSYGNQNISGGIDKFWLEGQLRISAVNQVEFLESLFLNKLSASKENQLIVKEALVTEAPEYLVHSKTGFSGVGTESNPGVAWWVGWVEKGAEVYFFAFNMDIDNENKLPLRKSIPTKIMASEGIIGG

What was measured:
Escherichia coli [1] = test: Antimicrobial activity against Escherichia coli HN1157/pHSG576oxa7; assay type: functional
[2] = Lipophilicity, log P of the compound; assay type: physicochemical; details: octanol/water
Escherichia coli [3] = test: Antimicrobial activity against Escherichia coli HN1157/pHSG576oxa7 assessed as minimal drug concentration; assay type: functional
How it was run: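 The inoculum was grown overnight in modified LB broth with 10 μg/ml chloramphenicol to keep the plasmid, diluted to OD660 0.1 and streaked across the gradient. Plates were read after overnight incubation at 30°C.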

Escherichia coli [4] = details: HN1157
[5] = Permeability across Escherichia coli HN1157/pHSG576oxa7 assessed as permeability coefficient in presence of proton uncoupler carbonyl cyanide meta-chlorophenylhydrazone; assay type: ADME, organism-based; details: not told, read-out: permeability
[6] = substrate: CC1(C)S[C@@H]2[C@H](NC(=O)COc3ccccc3)C(=O)N2[C@H]1C(=O)O; test: (§1) Activity at Escherichia coli isolate 7181 beta-lactamase OXA-7
How it was run: (§2)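 Crude sonicates of E. coli HN1157 carrying low-copy pHSG576oxa7, grown 14 h at 30°C in modified LB with 10 μg/ml chloramphenicol (plus 0.1% glucose for some substrates). Extract equals OD600 0.025 cells (9.38 μg dry weight/ml) in 50 mM potassium phosphate, pH 7.0, 5 mM MgCl2. Penicillin hydrolysis stopped with TCA at 2 min. Microiodometric OD592 read after 30 min, minus a zero-time TCA blank. Km and Vmax expressed per mg cell dry weight.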

[7] = substrate: Cc1onc(-c2ccccc2Cl)c1C(=O)N[C@@H]1C(=O)N2[C@@H]1SC(C)(C)[C@@H]2C(=O)O; test: as §1; how it was run: as §2
[8] = substrate: CC1(C)S[C@@H]2[C@H](NC(=O)[C@H](NC(=O)N3CCNC3=O)c3ccccc3)C(=O)N2[C@H]1C(=O)O; test: as §1; how it was run: as §2
[9] = substrate: CC1(C)S[C@@H]2[C@H](NC(=O)[C@H](NC(=O)N3CCN(S(C)(=O)=O)C3=O)c3ccccc3)C(=O)N2[C@H]1C(=O)O; test: as §1; how it was run: as §2
[10] = substrate: Cc1onc(-c2c(Cl)cccc2Cl)c1C(=O)N[C@@H]1C(=O)N2[C@@H]1SC(C)(C)[C@@H]2C(=O)O; test: as §1; how it was run: as §2
[11] = substrate: CCN1CCN(C(=O)N[C@@H](C(=O)N[C@@H]2C(=O)N3[C@@H]2SC(C)(C)[C@@H]3C(=O)O)c2ccccc2)C(=O)C1=O; test: as §1; how it was run: as §2
[12] = substrate: Cc1onc(-c2ccccc2)c1C(=O)N[C@@H]1C(=O)N2[C@@H]1SC(C)(C)[C@@H]2C(=O)O; test: as §1; how it was run: as §2

| Molecule | MIC (Escherichia coli [1]) | logP [2] | Activity (Escherichia coli [3]) | K0.5 (Escherichia coli [4]) | Papp [5] | Km [6] | Km [7] | Km [8] | Km [9] | Km [10] | Km [11] | Km [12] |
| --- | --- | --- | --- | --- | --- | --- | --- | --- | --- | --- | --- | --- |
| CC1(C)S[C@@H]2[C@H](NC(=O)[C@H](N)c3ccccc3)C(=O)N2[C@H]1C(=O)O [AMPICILLIN] | 39 µg/mL (≈ 112 µM) | -1.03 | 2.9 µM |  |  |  |  |  |  |  |  |  |
| CC1(C)S[C@@H]2[C@H](NC(=O)[C@H](NC(=O)N3CCNC3=O)c3ccccc3)C(=O)N2[C@H]1C(=O)O [AZLOCILLIN] | 44 µg/mL (≈ 95.3 µM) | 0.71 | 1.3 µM | 1.06 µM | 40 ×10⁻⁶ cm/s |  |  |  |  |  |  |  |
| Cc1onc(-c2ccccc2Cl)c1C(=O)N[C@@H]1C(=O)N2[C@@H]1SC(C)(C)[C@@H]2C(=O)O [CLOXACILLIN] | 295 µg/mL (≈ 677 µM) | 2.8 | 11 µM | 0.91 µM | 60 ×10⁻⁶ cm/s |  |  |  |  |  |  |  |
| Cc1onc(-c2c(Cl)cccc2Cl)c1C(=O)N[C@@H]1C(=O)N2[C@@H]1SC(C)(C)[C@@H]2C(=O)O [DICLOXACILLIN] | 560 µg/mL (≈ 1190 µM) | 3.4 | 39 µM | 0.53 µM | 60 ×10⁻⁶ cm/s |  |  |  |  |  |  |  |
| CC1(C)S[C@@H]2[C@H](NC(=O)[C@H](NC(=O)N3CCN(S(C)(=O)=O)C3=O)c3ccccc3)C(=O)N2[C@H]1C(=O)O [MEZLOCILLIN] | 30 µg/mL (≈ 55.6 µM) | 0.67 | 1.1 µM | 1.08 µM | 50 ×10⁻⁶ cm/s |  |  |  |  |  |  |  |
| Cc1onc(-c2ccccc2)c1C(=O)N[C@@H]1C(=O)N2[C@@H]1SC(C)(C)[C@@H]2C(=O)O [OXACILLIN] | 282 µg/mL (≈ 702 µM) | 2.1 | 12 µM | 0.97 µM | 60 ×10⁻⁶ cm/s |  |  |  |  |  |  |  |
| CC1(C)S[C@@H]2[C@H](NC(=O)COc3ccccc3)C(=O)N2[C@H]1C(=O)O [PENICILLIN V] | 178 µg/mL (≈ 508 µM) | 1.54 | 33 µM | 0.82 µM | 70 ×10⁻⁶ cm/s |  |  |  |  |  |  |  |
| CCN1CCN(C(=O)N[C@@H](C(=O)N[C@@H]2C(=O)N3[C@@H]2SC(C)(C)[C@@H]3C(=O)O)c2ccccc2)C(=O)C1=O [PIPERACILLIN] | 46 µg/mL (≈ 88.9 µM) | 0.45 | 1.2 µM | 1.06 µM | 30 ×10⁻⁶ cm/s |  |  |  |  |  |  |  |
| B1 |  |  |  |  |  | 29 µM | 31 µM | 18 µM | 29 µM | 34 µM | 34 µM | 52 µM |
